What was measured:
[1] = biological target: T1, Amyloid-beta precursor protein (Homo sapiens, UniProt P05067); test: Inhibition of amyloid beta (1 to 40 residues) (unknown origin) aggregation incubated for 72 hrs by Thioflavin T assay
Outline: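 Aβ40 (20 μM) aggregation in a kinetic format with ThT (8 μM), fluorescence read over 72 h. IC50 came from dose-response curves of percent inhibition and was collected only for compounds giving >50% inhibition at 25 μM in this assay and IC50 <50 μM in the bio-Aβ42 oligomer assay.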

[2] = biological target: T1, Amyloid-beta precursor protein; test: Inhibition of amyloid beta (1 to 40 residues) (unknown origin) aggregation at 25 uM incubated for 72 hrs by Thioflavin T assay
Outline: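 Kinetic ThT aggregation format: monomeric Aβ40 (20 μM) with ThT (8 μM) and compound at a single 25 μM concentration. Fluorescence was followed over 72 h, and percent inhibition of aggregation was taken at 72 h.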

[3] = biological target: T1, Amyloid-beta precursor protein; test: Inhibition of N-alpha-biotinyl-amyloid beta (1 to 42 residues) (unknown origin) oligomerization incubated for 1 hr by sandwich biotin-avidin assay
Outline: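 Sub-nanomolar detection of N-α-biotinyl-Aβ(1–42) oligomers using single-site NeutrAvidin capture with labeled streptavidin detection. The format recognizes multimeric (>20 kDa) oligomers but not monomer. Compounds were tested over 1–50 μM to build dose-response curves, from which IC50 was determined.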

T1 sequence (P05067 whole entry, the tested form may be a part): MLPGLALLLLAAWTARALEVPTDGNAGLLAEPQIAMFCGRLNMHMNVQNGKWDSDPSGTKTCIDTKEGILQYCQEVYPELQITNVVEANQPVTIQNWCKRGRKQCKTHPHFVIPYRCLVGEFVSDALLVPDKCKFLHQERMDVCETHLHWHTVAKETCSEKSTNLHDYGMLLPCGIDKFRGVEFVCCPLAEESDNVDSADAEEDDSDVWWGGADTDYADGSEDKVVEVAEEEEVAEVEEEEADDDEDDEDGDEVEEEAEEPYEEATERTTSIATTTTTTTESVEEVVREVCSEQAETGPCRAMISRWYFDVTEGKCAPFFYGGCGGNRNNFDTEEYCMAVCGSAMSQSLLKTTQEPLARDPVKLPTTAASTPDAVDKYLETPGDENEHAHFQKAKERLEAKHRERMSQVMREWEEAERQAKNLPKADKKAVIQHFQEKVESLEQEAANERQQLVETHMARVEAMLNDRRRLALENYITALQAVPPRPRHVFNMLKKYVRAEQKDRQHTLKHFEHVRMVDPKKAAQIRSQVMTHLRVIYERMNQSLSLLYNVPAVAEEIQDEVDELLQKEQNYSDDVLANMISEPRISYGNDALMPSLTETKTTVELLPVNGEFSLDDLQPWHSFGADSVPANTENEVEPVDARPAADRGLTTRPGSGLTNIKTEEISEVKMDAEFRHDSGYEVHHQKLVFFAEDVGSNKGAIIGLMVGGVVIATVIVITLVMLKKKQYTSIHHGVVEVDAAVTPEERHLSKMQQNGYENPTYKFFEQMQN

Row | SMILES | IC50 [1] | inhibition [2] | IC50 [3]
1 | CC1=NN(c2ccc(-c3ccccc3)cc2)C(=O)C1 | 5.6 µM | 78.7% | 19.5 µM
2 | CC1=NN(c2ccc(C)cc2)C(=O)C1 |  | 16.3% | > 50 µM
3 | CC1=NN(c2ccc(-c3cccnc3)cc2)C(=O)C1 | 14.5 µM | 53.2% | 3.9 µM
4 | CC1=NN(c2cc(F)ccc2C)C(=O)C1 |  | 26.2% | > 50 µM
5 | CC1=NN(c2cccc(C)c2)C(=O)C1 |  | 30.9% | > 50 µM
6 | COc1cc(N2N=C(C)CC2=O)nc(OC)n1 |  | 48.2% | > 50 µM
7 | CCc1ccccc1N1N=C(C)CC1=O |  | 26.3% | > 50 µM
8 | CC1=NN(c2ccc(-n3c(-c4ccccc4)cc4ccccc43)cc2)C(=O)C1 | 19.6 µM | 71.4% | 3.5 µM
9 | CC1=NN(c2ccc(C(F)(F)F)cc2)C(=O)C1 |  | 56.3% | > 50 µM
10 | CC1=NN(c2ccccc2)C(=O)C1 [EDARAVONE] |  | 17.2% | > 50 µM
11 | CC1=NN(c2cccc(COCc3ccccc3)c2)C(=O)C1 | 27 µM | 53.4% | 2.9 µM
12 | CC1=NN(c2cccc(N3CCCC3)c2)C(=O)C1 |  | 47% | 16.8 µM
13 | COc1cccc(N2N=C(C)CC2=O)c1 | > 50 µM | 39.7% | > 50 µM
14 | CC1=NN(c2cccnc2)C(=O)C1 |  | 20.2% | > 50 µM
15 | CC1=NN(c2ccc(N(c3ccccc3)c3ccccc3)cc2)C(=O)C1 | > 50 µM | 50.7% | 4 µM
16 | CC1=NN(c2cc(C)ccc2C)C(=O)C1 |  | 7.4% | > 50 µM
17 | CC1=NN(c2ccc(C)c(F)c2)C(=O)C1 |  | 49% | > 50 µM
18 | COc1ccc(-c2ccc(N3N=C(C)CC3=O)cc2)cc1 | 3.4 µM | 69.6% | 5.1 µM
19 | CC1=NN(c2ccccc2C)C(=O)C1 |  | 22.7% | > 50 µM
20 | CC1=NN(c2ccc3ccccc3c2)C(=O)C1 |  | 56.2% | > 50 µM
21 | CC1=NN(c2ccc(-n3cccc3)cc2)C(=O)C1 | 26 µM | 60.6% | 4 µM
22 | COc1cc(F)cc(N2N=C(C)CC2=O)c1 |  | 26.4% | > 50 µM

Source: ChEMBL document CHEMBL3739287, “Diversification of edaravone via palladium-catalyzed hydrazine cross-coupling: Applications against protein misfolding and oligomerization of beta-amyloid” (Bioorg Med Chem Lett, 2016)
